According to ChEMBL document CHEMBL4706633, “Design, Synthesis, and Biological Evaluation of a Series of Oxazolone Carboxamides as a Novel Class of Acid Ceramidase Inhibitors” (J Med Chem, 2020):
Values after ≈ are worked out from the molar mass of the structure shown. One block for each molecule: values may come before it. Active and inactive are the calls of the source. No cut-off for these calls is given here.

Legend:
Acid ceramidase [1] = biological target: T1, Acid ceramidase (Homo sapiens, UniProt Q13510); experiment: Inhibition of human acid ceramidase
T1 sequence (Q13510 whole entry): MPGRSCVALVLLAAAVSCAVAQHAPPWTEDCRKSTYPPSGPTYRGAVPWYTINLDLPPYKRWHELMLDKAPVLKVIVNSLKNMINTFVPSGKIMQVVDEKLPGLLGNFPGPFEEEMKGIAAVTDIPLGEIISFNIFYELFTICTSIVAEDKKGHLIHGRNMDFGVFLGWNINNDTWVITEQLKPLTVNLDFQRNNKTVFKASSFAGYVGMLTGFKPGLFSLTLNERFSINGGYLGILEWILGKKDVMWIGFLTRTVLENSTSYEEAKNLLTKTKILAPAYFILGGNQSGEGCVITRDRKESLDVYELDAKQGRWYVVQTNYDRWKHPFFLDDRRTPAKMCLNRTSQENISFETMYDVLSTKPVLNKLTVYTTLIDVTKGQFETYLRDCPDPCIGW

[2] = Half life in mouse plasma at 2 uM by LC/MS-MS analysis; type: ADME, cell-free
Method in brief: (§1)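 Kinetic aqueous solubility was measured in PBS, pH 7.4. Metabolic stability was measured as t1/2 in mouse plasma and mouse liver microsomes, with microsomal data also given as % compound remaining at 1 h. Values are means of at least two independent experiments, each in two technical replicates.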

Acid ceramidase [3] = biological target: T1, Acid ceramidase; experiment: Inhibition of human acid ceramidase using Rbm14-12 fluorogenic substrate incubated for 1 hr by fluorescence assay
[4] = Stability in mouse liver microsomes at 4.6 uM in presence of NADPH after 60 mins by LC/MS-MS analysis; type: ADME, Microsome; conditions: read-out: Stabilty; method in brief: as §1
[5] = Half life in mouse liver microsomes at 4.6 uM in presence of NADPH by LC/MS-MS analysis; type: ADME, Microsome; method in brief: as §1
[6] = Stability in mouse plasma at 2 uM after 120 mins by LC/MS-MS analysis; type: ADME, cell-free; conditions: read-out: Stabilty
[7] = Kinetic solubility in pH 7.4 PBS buffer at 250 uM incubated for 1 hr by UPLC/MS analysis; type: physicochemical; conditions: read-out: Kinetic_solubility; method in brief: as §1
Acid ceramidase [8] = biological target: T1, Acid ceramidase; experiment: Inhibition of acid ceramidase in human HL-60 cell lysates; type: subcellular
Acid ceramidase [9] = biological target: T1, Acid ceramidase; experiment: Inhibition of acid ceramidase in human HaCaT cell lysates; type: subcellular
[10] = Half life in mouse plasma; type: ADME, cell-free; method in brief: as §1
[11] = biological target: T2, Acid ceramidase (Homo sapiens) (UniProt Q13510); experiment: Inhibition of human acid ceramidase at 10 uM using N-lauroyl ceramide incubated for 1 hr by LC/MS analysis relative to control
T2 sequence (whole entry): T1 sequence (Q13510 whole entry)

[12] = biological target: T2, Acid ceramidase (Homo sapiens); experiment: Inhibition of human acid ceramidase at 1 to 10 uM using N-lauroyl ceramide incubated for 1 hr by LC/MS analysis; conditions: dose 1-10 µM
[13] = Half life in pH 7 0.01M PBS buffer at 2 uM by LC/MS-MS analysis; type: physicochemical
[14] = biological target: T2, Acid ceramidase (Homo sapiens); experiment: Irreversible covalent inhibition of human acid ceramidase using N-lauroyl ceramide incubated for 1 hr by LC/MS analysis
Acid ceramidase [15] = biological target: T1, Acid ceramidase; experiment: Inhibition of acid ceramidase in human SK-OV-3 cell lysates; type: subcellular
[16] = biological target: T2, Acid ceramidase (Homo sapiens); experiment: Inhibition of acid ceramidase in human NCI-H460 cells at 25 uM relative to control; type: cell-based
[17] = biological target: T2, Acid ceramidase (Homo sapiens); experiment: Inhibition of human acid ceramidase at 5 uM using N-lauroyl ceramide incubated for 1 hr by LC/MS analysis relative to control
[18] = biological target: T2, Acid ceramidase (Homo sapiens); experiment: Inhibition of human acid ceramidase using Rbm14-12 fluorogenic substrate incubated for 1 hr by fluorescence assay

Structure (SMILES): CCOCCNC(=O)n1cc(-c2ccccc2)oc1=O
t1/2 [2]: 1.33 h
IC50 (Acid ceramidase [3]; read-out: IC50): 2040 nM
t1/2 [5]: < 0.083 h
solubility kinetic at 1 h, 250 µM [7]: 20 µM (≈ 5.53 µg/mL)

Structure (SMILES): CCCCCCCCCCCCCC(=O)N[C@H](C)[C@@H](O)c1ccccc1
IC50 (Acid ceramidase [8]): > 500000 nM
IC50 (Acid ceramidase [9]): 500000 nM

Structure (SMILES): O=C(NCCCCc1ccccc1)n1cc(-c2ccc(Cl)cc2)oc1=O
IC50 (Acid ceramidase [3]; read-out: IC50): 83 nM

Structure (SMILES): CCCCCNC(=O)n1cc(-c2ccccc2)oc1=O
t1/2 [2]: > 2 h
IC50 (Acid ceramidase [3]; read-out: IC50): 39 nM
t1/2 [5]: < 0.083 h
remaining at 2 h, 2 µM [6]: 60%
solubility kinetic at 1 h, 250 µM [7]: < 1 µM

Structure (SMILES): CC(C)CNC(=O)n1cc(-c2ccccc2)oc1=O
t1/2 [2]: > 2 h
IC50 (Acid ceramidase [3]; read-out: IC50): 1700 nM
t1/2 [5]: 0.833 h
remaining at 2 h, 2 µM [6]: 70%
solubility kinetic at 1 h, 250 µM [7]: < 1 µM

Structure (SMILES): O=C(NCCCCc1ccccc1)n1cc(-c2ccncc2)oc1=O
t1/2 [2]: 0.5 h
IC50 (Acid ceramidase [3]; read-out: IC50): 18 nM
remaining at 1 h, 4.6 µM [4]: 75%
t1/2 [5]: > 1 h
solubility kinetic at 1 h, 250 µM [7]: < 1 µM

Structure (SMILES): O=C(NCCCCc1ccccc1)n1cc(-c2cnc3ccccc3n2)oc1=O
IC50 (Acid ceramidase [3]; read-out: IC50): 37 nM

Structure (SMILES): COc1cc(-c2cn(C(=O)NCCCCc3ccccc3)c(=O)o2)ccc1F
t1/2 [2]: > 2 h
IC50 (Acid ceramidase [3]; read-out: IC50): 80 nM
remaining at 1 h, 4.6 µM [4]: 74%
t1/2 [5]: > 1 h
remaining at 2 h, 2 µM [6]: 64%
solubility kinetic at 1 h, 250 µM [7]: < 1 µM

Structure (SMILES): O=C(NCCCCc1ccccc1)n1c(-c2ccc(Cl)cc2)coc1=O
IC50 (Acid ceramidase [3]; read-out: IC50): 5 nM

Structure (SMILES): CCCCCCNC(=O)n1cc(Cl)c(=O)n(C(=O)OCC(C)C)c1=O
IC50 (Acid ceramidase [1]): 12.8 nM

Structure (SMILES): O=C(NCCCCc1ccccc1)N1C[C@H](c2ccccc2)OC1=O
inhibition [12]: inactive

Structure (SMILES): CCCCCNC(=O)n1c(-c2ccccc2)coc1=O
IC50 (Acid ceramidase [3]; read-out: IC50): 25 nM

Structure (SMILES): Cc1c(-c2ccccc2)oc(=O)n1C(=O)NCCCCc1ccccc1
IC50 (Acid ceramidase [3]; read-out: IC50): 69 nM

Structure (SMILES): CC(C)CNC(=O)n1cc(-c2ccc(F)cc2C2CCN(C)CC2)oc1=O
inhibition [11]: 38%

Structure (SMILES): CCC(C)NC(=O)n1cc(-c2ccccc2)oc1=O (racemic)
inhibition [11]: 21%

Structure (SMILES): CCCCCCCCCCCCCC(=O)NCC(O)c1ccccc1 (centres undefined)
IC50 (Acid ceramidase [1]): 1290 nM

Structure (SMILES): O=C(OCCCCc1ccccc1)n1cc(-c2ccccc2)oc1=O
inhibition [12]: inactive

Structure (SMILES): CCCCCCCCCCCCCCC[C@@H](O)[C@H](CO)NC(=O)CBr
IC50 (Acid ceramidase [1]): 52 nM

Structure (SMILES): O=C(NCCCCc1ccccc1)N1C[C@@H](c2ccccc2)OC1=O
inhibition [12]: inactive

Structure (SMILES): N=C(N)Nc1ccc(CC(=O)Oc2ccc(-c3ccccc3)cc2)cc1
IC50 (Acid ceramidase [1]): 52000 nM

Structure (SMILES): O=C(NCCCCc1ccccc1)n1cc(-c2cscn2)oc1=O
IC50 (Acid ceramidase [3]; read-out: IC50): 44 nM

Structure (SMILES): Cn1nc(-c2cn(C(=O)NCCCCc3ccccc3)c(=O)o2)c2ccccc21
IC50 (Acid ceramidase [3]; read-out: IC50): 92 nM

Structure (SMILES): CN(CCCCc1ccccc1)C(=O)n1cc(-c2ccccc2)oc1=O
inhibition [12]: inactive

Structure (SMILES): O=C(Nc1ccccc1)n1cc(-c2ccccc2)oc1=O
inhibition [17]: 20%

Structure (SMILES): CCCCCNC(=O)n1cc(-c2ccc(F)c(C3CCN(C)CC3)c2)oc1=O
IC50 (Acid ceramidase [3]; read-out: IC50): 1920 nM

Structure (SMILES): CN1CCC(c2cc(F)ccc2-c2c[nH]c(=O)o2)CC1
inhibition [18]: inactive

Structure (SMILES): O=C(NCCCCc1ccccc1)n1c(-c2ccccc2)coc1=O
half-life at 2 µM [13]: 0.167 h

Structure (SMILES): O=C(NCCCCc1ccccc1)n1cc(-c2ccccn2)oc1=O
t1/2 [2]: 0.667 h
IC50 (Acid ceramidase [3]; read-out: IC50): 25 nM
t1/2 [5]: 0.167 h
solubility kinetic at 1 h, 250 µM [7]: < 1 µM

Structure (SMILES): Cc1oc(=O)n(C(=O)NCCCCc2ccccc2)c1-c1ccccc1
IC50 (Acid ceramidase [3]; read-out: IC50): 42 nM

Structure (SMILES): CC(C)CNC(=O)n1cc(-c2ccc(F)c(C3CCN(C)CC3)c2)oc1=O
inhibition [11]: 26%

Results, then the molecule that gave them:

IC50 (Acid ceramidase [1]): 7.7 nM
Structure (SMILES): CCCCCCNC(=O)n1cc(F)c(=O)n(C(=O)OCC(C)C)c1=O

t1/2 [2]: > 2 h
IC50 (Acid ceramidase [3]; read-out: IC50): 341 nM
remaining at 1 h, 4.6 µM [4]: 70%
t1/2 [5]: > 1 h
remaining at 2 h, 2 µM [6]: 80%
solubility kinetic at 1 h, 250 µM [7]: 30 µM (≈ 13.5 µg/mL)
Structure (SMILES): CN1CCC(c2cc(-c3cn(C(=O)NCCCCc4ccccc4)c(=O)o3)ccc2F)CC1

IC50 (Acid ceramidase [3]; read-out: IC50): 1400 nM
Structure (SMILES): CN1CCC(c2cn(C(=O)NCCCCc3ccccc3)c(=O)o2)CC1

IC50 (Acid ceramidase [3]; read-out: IC50): 400 nM
Structure (SMILES): COc1ccc(-c2cn(C(=O)NCCCCc3ccccc3)c(=O)o2)cc1

t1/2 [2]: 1 h
IC50 (Acid ceramidase [3]; read-out: IC50): 70 nM
remaining at 1 h, 4.6 µM [4]: 55%
t1/2 [5]: > 1 h
solubility kinetic at 1 h, 250 µM [7]: < 1 µM
Structure (SMILES): O=C(NCCCCc1ccccc1)n1cc(-c2cccnc2)oc1=O

IC50 (Acid ceramidase [1]): 14 nM
half-life [10]: 9 min
Structure (SMILES): CCCCCCNC(=O)n1nc(C)cc1C(F)(F)F

t1/2 [2]: > 2 h
IC50 (Acid ceramidase [3]; read-out: IC50): 341 nM
t1/2 [5]: 0.5 h
remaining at 2 h, 2 µM [6]: 64%
solubility kinetic at 1 h, 250 µM [7]: < 1 µM
Structure (SMILES): COc1cccc(-c2cn(C(=O)NCCCCc3ccccc3)c(=O)o2)c1

IC50 (Acid ceramidase [3]): Not Active
Structure (SMILES): O=c1[nH]cc(-c2ccccc2)o1

inhibition [11]: 53%
Structure (SMILES): COCCCNC(=O)n1cc(-c2ccccc2)oc1=O

t1/2 [2]: < 0.083 h
IC50 (Acid ceramidase [3]; read-out: IC50): 90 nM
t1/2 [5]: 0.667 h
half-life at 2 µM [13]: > 12 h
solubility kinetic at 1 h, 250 µM [7]: < 1 µM
inhibition [14]: Dose-dependent effect
Structure (SMILES): O=C(NCCCCc1ccccc1)n1cc(-c2ccccc2)oc1=O

t1/2 [2]: > 2 h
IC50 (Acid ceramidase [3]; read-out: IC50): 337 nM
remaining at 1 h, 4.6 µM [4]: 51%
t1/2 [5]: > 1 h
remaining at 2 h, 2 µM [6]: 54%
solubility kinetic at 1 h, 250 µM [7]: 60 µM (≈ 27.1 µg/mL)
Structure (SMILES): CN1CCC(c2cc(F)ccc2-c2cn(C(=O)NCCCCc3ccccc3)c(=O)o2)CC1

IC50 (Acid ceramidase [15]): 28000 nM
inhibition [16]: 44%
IC50 (Acid ceramidase [1]): 28000 nM
Structure (SMILES): COc1ccc(/C=C/C(=O)c2c(-c3ccccc3)c3ccccc3[nH]c2=O)cc1

inhibition [12]: inactive
Structure (SMILES): O=C(CCCCCc1ccccc1)n1cc(-c2ccccc2)oc1=O

t1/2 [2]: 0.667 h
IC50 (Acid ceramidase [3]; read-out: IC50): 32 nM
t1/2 [5]: 1 h
solubility kinetic at 1 h, 250 µM [7]: < 1 µM
Structure (SMILES): O=C(NCCCCc1ccccc1)n1cc(-c2cnccn2)oc1=O

IC50 (Acid ceramidase [1]): 500000 nM
Structure (SMILES): CCCCCCCC/C=C\CCCCCCCC(=O)NCCO [OLEOYLETHANOLAMIDE]

t1/2 [2]: 1.5 h
IC50 (Acid ceramidase [3]; read-out: IC50): 185 nM
t1/2 [5]: 1 h
solubility kinetic at 1 h, 250 µM [7]: < 1 µM
Structure (SMILES): O=C(NCCCCc1ccccc1)n1cc(-c2ccc(F)cc2)oc1=O

t1/2 [2]: > 2 h
IC50 (Acid ceramidase [3]; read-out: IC50): 153 nM
t1/2 [5]: 0.5 h
remaining at 2 h, 2 µM [6]: 73%
solubility kinetic at 1 h, 250 µM [7]: 70 µM (≈ 30.3 µg/mL)
Structure (SMILES): CN1CCC(c2cccc(-c3cn(C(=O)NCCCCc4ccccc4)c(=O)o3)c2)CC1

IC50 (Acid ceramidase [3]; read-out: IC50): 59 nM
Structure (SMILES): O=C(NCCCCc1ccccc1)n1cc(-c2nccs2)oc1=O

IC50 (Acid ceramidase [3]; read-out: IC50): 177 nM
Structure (SMILES): COc1ccccc1-c1cn(C(=O)NCCCCc2ccccc2)c(=O)o1
